Experimental data taken from ChEMBL document CHEMBL3352192, “Evaluation of lignans from Heliopsis helianthoides var. scabra for their potential antimetastatic effects in the brain” (J Nat Prod, 2014).
The source made the active and inactive calls. The calls are words filed in the database; no cut-off is given here.

What was measured:
A2058 [1] = assay: Cytotoxicity against human A2058 cells at 1 to 10 uM after 8 hrs by EZ4U assay; type: functional, cell-based
Outline: (§1)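 Confluent A2058, hCMEC/D3 and primary rat brain endothelial cells exposed 8 h to 10, 5, 2.5 or 1.25 μM compound. Media: serum-free MEM (A2058), serum-free EBM-2 (D3), DMEM/F12 + 5% PDS (RBEC). DMSO 0.1% (v/v) in all wells, vehicle controls. EZ4U mitochondrial dehydrogenase read-out after 45 min, OD 450 nm.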

hCMEC/D3 [2] = assay: Cytotoxicity against human CMEC/D3 cells at 1 to 10 uM after 8 hrs by EZ4U assay; type: functional, cell-based; outline: as §1
[3] = Cytotoxicity against RBEC at 1 to 10 uM after 8 hrs by EZ4U assay; details: rat; outline: as §1
A2058 [4] = assay: Inhibition of adhesion of human A2058 cells to endothelial cells at 2 uM pretreated for 3 hrs before adhesion and during adhesion; type: functional, cell-based
Outline: (§2)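 Confluent hCMEC/D3 monolayers and A2058 cells were each pretreated 3 h with compound. Melanoma cells were labelled with Oregon Green 488 diacetate succinimidyl ester and added to the endothelium (10^5 or 5×10^4 cells/well) in serum-free medium containing the same compound for 80 min. After washing and EtOH−AcOH fixation, attached cells were imaged and counted. Results are % of control, means ± SD, n = 3.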

A2058 [5] = assay: Inhibition of migration of human A2058 cells assessed as elongated shape and longer protrusion at 5 uM by phase contrast microscopy; type: functional, cell-based
Outline: (§3)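 A2058 melanoma cells were treated 2 h with 5 μM compound. They were fixed in 4% HCHO, permeabilized with acetone at −20 °C for 10 min, blocked, and stained with Alexa488-phalloidin. Actin cytoskeleton and cell shape were examined by epifluorescence microscopy, with phase contrast images also taken.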

A2058 [6] = assay: Inhibition of migration of human A2058 cells assessed as expanded cells without large filopodia at 5 uM using Alexa-488-labeled phalloidin by microscopy; type: functional, cell-based; outline: as §3
A2058 [7] = assay: Inhibition of migration of human A2058 cells at 10 uM by wound-healing assay; type: functional, cell-based
Outline: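 A2058 confluent monolayer was scratched, and wound closure was tracked for 24 h at 2, 5 or 10 μM by phase contrast microscopy (10× objective). Migration is expressed as % of control cells migrated over 24 h; means ± SD, n = 4, ANOVA with Bonferroni.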

A2058 [8] = assay: Inhibition of adhesion of human A2058 cells to endothelial cells at 10 uM pretreated for 3 hrs before adhesion and during adhesion; type: functional, cell-based; outline: as §2
Rattus norvegicus [9] = species on record: Rattus norvegicus; assay: Increase in integrity of RBEC at 5 uM after 2 hrs by ZO-1 staining method; type: functional
Outline: (§4)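 Confluent RBECs or hCMEC/D3 cells, 2 h compound exposure (0.1% DMSO vehicle), then fixed in EtOH−AcOH 95:5 at −20 °C. Blocked with 3% BSA, rabbit anti-ZO-1 overnight, Cy3 goat anti-rabbit, Hoechst 33342 nuclei. Tight-junction staining at cell–cell contacts assessed by epifluorescence microscopy.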

Rattus norvegicus [10] = species on record: Rattus norvegicus; assay: Increase in transendothelial electrical resistance in RBEC at 5 uM after 2 hrs relative to control; type: functional
Outline: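 Primary RBECs from 2-week-old rats were grown on collagen/fibronectin-coated Transwell filters. After confluence they got 550 nM hydrocortisone, 250 μM CPT-cAMP and 17.5 μM RO-201724, with astrocyte-conditioned medium. Once TEER plateaued (120−140 Ω·cm2), compound was added (0.1% DMSO) and TEER was followed automatically for 2 h. Expressed as % of untreated RBECs at 2 h; means ± SD, n = 3.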

hCMEC/D3 [11] = assay: Increase in integrity of human CMEC/D3 cells at 2 uM after 2 hrs by ZO-1 staining method; type: functional, cell-based; outline: as §4
hCMEC/D3 [12] = assay: Inhibition of migration of human CMEC/D3 cells after 24 hrs by wound-healing assay; type: functional, cell-based
Outline: (§5)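 hCMEC/D3 cells on rat-tail collagen were grown to 100% confluency, scratched with a pipet tip, and washed with PBS. They were then treated in Leibovitz medium + 5% FBS and imaged by phase contrast for 24 h at 37 °C (10× objective). Migration is given as % of control over 24 h; means ± SD, n = 4.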

hCMEC/D3 [13] = assay: Inhibition of migration of human CMEC/D3 cells at 10 uM after 24 hrs by wound-healing assay; type: functional, cell-based; outline: as §5
A2058 [14] = assay: Inhibition of migration of human A2058 cells assessed as elongated shape with actin-rich protrusion at 5 uM using Alexa-488-labeled phalloidin by microscopy; type: functional, cell-based; outline: as §3
A2058 [15] = assay: Inhibition of migration of human A2058 cells assessed as filopodia at 5 uM using Alexa-488-labeled phalloidin by microscopy; type: functional, cell-based; outline: as §3
A2058 [16] = assay: Inhibition of migration of human A2058 cells assessed as cells with stress fibers at 5 uM using Alexa-488-labeled phalloidin by microscopy; type: functional, cell-based; outline: as §3
A2058 [17] = assay: Inhibition of adhesion of human A2058 cells to endothelial cells at 5 uM pretreated for 3 hrs before adhesion; type: functional, cell-based
Outline: (§6)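 Cell-type pretreatment adhesion: either hCMEC/D3 monolayers (2 μM) or A2058 cells (5 μM) were pretreated 3 h. Labelled melanoma cells were then allowed to attach for 80 min in serum-free medium without compound. Fixed, imaged and counted; % of untreated control, means ± SD, n = 3.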

A2058 [18] = assay: Inhibition of adhesion of human A2058 cells to endothelial cells at 2 uM pretreated to endothelial cells for 3 hrs before adhesion; type: functional, cell-based; outline: as §6

## COC(=O)[C@H](Cc1ccc2c(c1)OCO2)[C@@H](Cc1ccc2c(c1)OCO2)C(=O)OC
A2058 [1]
  Activity: inactive
hCMEC/D3 [2]
  Activity: inactive
[3]
  Activity: Non-toxic
A2058 [4]
  inhibition: inactive

## COC(=O)/C(=C/c1ccc2c(c1)OCO2)C(Cc1ccc2c(c1)OCO2)C(=O)OC (stereo not given)
A2058 [1]
  Activity: inactive
hCMEC/D3 [2]
  Activity: inactive
[3]
  Activity: Non-toxic
A2058 [5]
  inhibition: Active
A2058 [6]
  inhibition: Active
A2058 [7]
  inhibition: Active
A2058 [4]
  inhibition: inactive
A2058 [8]
  inhibition: Active
Rattus norvegicus [9]
  Activity: Active
Rattus norvegicus [10]
  Activity: Active
hCMEC/D3 [11]
  Activity: Active
hCMEC/D3 [12]
  inhibition: Dose-dependent effect
hCMEC/D3 [13]
  inhibition: Active

## CC(=O)O[C@H](c1ccc2c(c1)OCO2)[C@H]1C(=O)OC[C@@H]1Cc1ccc2c(c1)OCO2
A2058 [1]
  Activity: inactive
hCMEC/D3 [2]
  Activity: inactive
[3]
  Activity: Non-toxic
A2058 [4]
  inhibition: inactive

## COCCCc1cc(OC)c2oc(-c3ccc4c(c3)OCO4)cc2c1
A2058 [1]
  Activity: inactive
hCMEC/D3 [2]
  Activity: inactive
[3]
  Activity: Non-toxic
A2058 [4]
  inhibition: inactive

## COC/C=C/c1cc(OC)c2oc(-c3ccc4c(c3)OCO4)cc2c1
A2058 [1]
  Activity: inactive
hCMEC/D3 [2]
  Activity: inactive
[3]
  Activity: Non-toxic
A2058 [4]
  inhibition: inactive

## O=C1OCc2c1cc1ccc3c(c1c2-c1ccc2c(c1)OCO2)OCO3 [HELIOXANTHIN]
A2058 [1]
  Activity: inactive
hCMEC/D3 [2]
  Activity: inactive
[3]
  Activity: Non-toxic
A2058 [5]
  inhibition: Active
A2058 [14]
  inhibition: Active
A2058 [15]
  inhibition: Active
A2058 [16]
  inhibition: Active
A2058 [4]
  inhibition: Active
A2058 [8]
  inhibition: Active
A2058 [17]
  inhibition: inactive
A2058 [18]
  inhibition: Active
Rattus norvegicus [9]
  Activity: Active
Rattus norvegicus [10]
  Activity: 15%
hCMEC/D3 [11]
  Activity: Active
hCMEC/D3 [12]
  inhibition: Dose-dependent effect
hCMEC/D3 [13]
  inhibition: Active
